Data on 25 molecules can be found in ChEMBL document CHEMBL3877271, “Antagonizing STAT3 activation with benzo[b]thiophene 1, 1-dioxide based small molecules” (Eur J Med Chem, 2017).

The term IC50 denotes the concentration that inhibits the measured activity by half. Read a low IC50 as greater potency in that assay.

Series [1] in a line: Antiproliferative activity against human MDA-MB-231 cells after 72 hrs by MTT assay. It counts as functional, cell-based. Conditions: MDA-MB-231, 72 h. In outline:
(§1)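 Cells in RPMI-1640 with 10% FBS, penicillin/streptomycin, 37 °C, 5% CO₂; seeded 3000-5000 cells/well, left overnight (16 h), then medium replaced with fresh medium holding serial dilutions in triplicate for 72 h. MTT read-out; viability = absorbance of treated/solvent control × 100%. Stattic served as reference.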
For orientation: Tetrazolium dyes change colour on reduction, which living cells bring about.

A short description of series [2]: Antiproliferative activity against human A549 cells after 72 hrs by MTT assay. The series is classed as functional, cell-based. Conditions: A549, 72 h. In outline: as §1
Series [3] in a line: Antiproliferative activity against human MCF7 cells after 72 hrs by MTT assay. It counts as functional, cell-based. Conditions: MCF7, 72 h. In outline: as §1
Series [4] can be described thus: Antiproliferative activity against human HCT116 cells after 72 hrs by MTT assay. The conditions noted are these: HCT-116, 72 h. The series is classed as functional, cell-based. In outline: as §1
Series [5] can be described thus: Antitumor activity against mouse 4T1 cells implanted in ICR mouse assessed as tumor growth inhibition at 1 mg/kg, ip administered once in 4 days for 11 days measured on day 12 relative to control. The series is classed as functional. Conditions: 4T1, ip, read-out: TGI. Summed up: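 Male ICR mice, 5 weeks old, inoculated with 2 × 10⁶ 4T1 cells at the right armpit. At 24 h, randomised into groups of 6 and dosed i.p.; vehicle PBS/DMSO (8:2) daily for 11 days. Killed day 12; tumours weighed; TI% = (1 − mean treated/mean control weight) × 100. Tumour p-STAT3 and STAT3 assessed by western blot.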

Another series concerns Mus musculus. In words: Toxicity in ICR mouse implanted with mouse 4T1 cells assessed as body weight loss at 1 mg/kg, ip administered once in 4 days for 11 days measured daily during compound dosing. The conditions noted are these: in vivo. It counts as organism-based. In outline:
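4T1-bearing male ICR mice (5 weeks, 6/group), dosed i.p. with PBS/DMSO (8:2) vehicle control. Body weight recorded daily. BI% = (1 − mean treated/mean control body weight) × 100.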

The target in series [6] is Signal transducer and activator of transcription 3 (Homo sapiens) (UniProt P40763). Put plainly: Inhibition of STAT3 dimer DNA binding activity in human MDA-MB-231 nuclear extract at 5 uM preincubated for 24 hrs followed by addition of [32P]hSIE by electrophoretic mobility shift assay. In outline:
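Cells treated 24 h in fresh growth medium. Nuclear extracts of equal total protein incubated with ³²P-labelled hSIE oligonucleotide probe and resolved by EMSA; Stattic 5 µM as comparator.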

In another series the test system is MDA-MB-231. Put plainly: Potency index, ratio of stattic IC50 to compound IC50 for human MDA-MB-231 cells. The series is classed as functional.
For a further series, the system named is A549. Put plainly: Potency index, ratio of stattic IC50 to compound IC50 for human A549 cells. It counts as functional.
The next series deals with MCF7. Put plainly: Potency index, ratio of stattic IC50 to compound IC50 for human MCF7 cells. The series is classed as functional.
The subject of a further series is HCT-116. In words: Potency index, ratio of stattic IC50 to compound IC50 for human HCT116 cells. The series is classed as functional.

Active and inactive are the calls of the source. No cut-off for these calls is given here.

Sequence of Signal transducer and activator of transcription 3 (Homo sapiens) (P40763 whole entry): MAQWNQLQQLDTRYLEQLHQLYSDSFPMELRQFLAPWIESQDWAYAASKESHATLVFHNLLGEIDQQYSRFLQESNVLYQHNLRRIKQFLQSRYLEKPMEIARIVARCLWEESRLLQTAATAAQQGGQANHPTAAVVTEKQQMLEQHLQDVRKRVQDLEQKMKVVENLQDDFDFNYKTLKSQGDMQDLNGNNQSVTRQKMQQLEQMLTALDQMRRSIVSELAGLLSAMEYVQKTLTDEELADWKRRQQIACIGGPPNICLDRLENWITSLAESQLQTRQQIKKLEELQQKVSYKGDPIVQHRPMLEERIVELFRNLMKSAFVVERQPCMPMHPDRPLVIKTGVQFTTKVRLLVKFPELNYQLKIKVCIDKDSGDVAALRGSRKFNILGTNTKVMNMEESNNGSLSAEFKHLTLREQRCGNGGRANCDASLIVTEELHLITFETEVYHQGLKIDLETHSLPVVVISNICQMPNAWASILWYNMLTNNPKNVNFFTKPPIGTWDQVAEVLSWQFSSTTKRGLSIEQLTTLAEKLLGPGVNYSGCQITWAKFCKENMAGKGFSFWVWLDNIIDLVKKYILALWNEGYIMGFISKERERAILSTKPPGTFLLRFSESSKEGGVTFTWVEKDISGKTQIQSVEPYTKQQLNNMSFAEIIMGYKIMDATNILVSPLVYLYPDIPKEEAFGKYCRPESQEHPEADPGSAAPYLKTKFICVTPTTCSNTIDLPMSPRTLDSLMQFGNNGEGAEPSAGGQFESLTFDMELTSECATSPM

Consider `COc1ccc(Nc2ccc3c(c2)S(=O)(=O)C=C3)cc1`, for which the IC50 in series [1] came to 1400 nM; in [2], 1220 nM; in series [3], 1210 nM; in series [4] it was 1170 nM.
On to `COc1cccc2c1C(=O)c1c(O)c3c(c(O)c1C2=O)C[C@@](O)(C(=O)CO)C[C@@H]3O[C@H]1C[C@H](N)[C@H](O)[C@H](C)O1` [DOXORUBICIN], for which the inhibition in vivo at 1 mg/kg in series [5] was found to be 67%. Further, in the series with Mus musculus, the Activity entry is reported as “Toxic”.
For the molecule `O=S1(=O)C=Cc2cccc(Nc3ccc(Cl)c(Cl)c3)c21`, the IC50 stood at 1360 nM in series [1], 660 nM in series [2], 570 nM in series [3] and 680 nM in series [4].
In the case of `COc1ccccc1Nc1cccc2c1S(=O)(=O)C=C2`, the IC50 in [1] was determined as 2400 nM; in series [2] it was 2590 nM; in series [3], 5100 nM; in series [4], 5000 nM.
Regarding `O=S1(=O)C=Cc2ccc(Nc3ccc(Cl)cc3)cc21`, the IC50 was 6720 nM in [1], 2300 nM in series [2], 2670 nM in series [3] and 4440 nM in series [4].
With `O=[N+]([O-])c1ccc2c(c1)S(=O)(=O)C=C2`, the IC50 in [1] stood at 1680 nM; in [2], 4400 nM; in series [3], 2360 nM; in series [4], 1080 nM. Also, the inhibition entry in [6] is “Active”.
On to `O=S1(=O)C=Cc2cccc(Nc3ccc(C(F)(F)F)cc3)c21`, for which the IC50 came out at 1200 nM in series [1], 2440 nM in series [2], 1820 nM in series [3] and 1440 nM in [4].
For `O=S1(=O)C=Cc2cccc(Nc3ccccc3C(F)(F)F)c21`, in that order: 3900 nM, 4120 nM, 8100 nM and 5950 nM.
Regarding `COc1cc(Nc2ccc3c(c2)S(=O)(=O)C=C3)cc(OC)c1OC`, the IC50 in series [1] was 1430 nM; in [2] it was 1880 nM; in [3], 2230 nM; in series [4], 1420 nM.
For `O=S1(=O)C=Cc2ccc(Nc3ccc(Cl)c(Cl)c3)cc21`, in that order: 890 nM, 3320 nM, 2230 nM and 2470 nM.
The like results for `Cc1cc(C)cc(Nc2cccc3c2S(=O)(=O)C=C3)c1` were, in that order, 3120 nM, 4800 nM, 8800 nM and > 10000 nM.
The like results for `O=S1(=O)C=Cc2ccc(Nc3cccc(OC(F)(F)F)c3)cc21` were, in that order, 2080 nM, 1370 nM, 2020 nM and 1980 nM.
`O=S1(=O)C=Cc2cccc(Nc3cc(C(F)(F)F)cc(C(F)(F)F)c3)c21`: the IC50 came out at 3120 nM in series [1], 3840 nM in series [2], 5110 nM in [3] and 3600 nM in [4].
The like results for `Cc1ccc(Nc2cccc3c2S(=O)(=O)C=C3)cc1` were, in that order, 1560 nM, 2680 nM, 1890 nM and 4000 nM.
Regarding `O=S1(=O)C=Cc2cccc(Nc3c(F)c(F)c(F)c(F)c3F)c21`, the IC50 came out at 4460 nM in [1], 3480 nM in series [2], 2300 nM in series [3] and 3370 nM in [4].
In the case of `O=S1(=O)C=Cc2ccc(Nc3ccc(C(F)(F)F)cc3)cc21`, the IC50 came out at 1300 nM in series [1], 1140 nM in [2], 1270 nM in [3] and 1340 nM in series [4].
With `COc1ccc(Nc2cccc3c2S(=O)(=O)C=C3)cc1`, the IC50 turned out to be 1040 nM in series [1], 2590 nM in series [2], 940 nM in series [3] and 1990 nM in [4].
For `O=S1(=O)C=Cc2ccc(Nc3ccc(F)c(F)c3)cc21`, in that order: 3050 nM, 1550 nM, 2610 nM and 3020 nM.
As for `N#Cc1cccc(Nc2ccc3c(c2)S(=O)(=O)C=C3)c1`, the concentration for half-maximal inhibition (IC50) in [1], in series [2], in series [3] and in [4] was > 10000 nM in each case.
On to `O=S1(=O)C=Cc2cccc(Nc3ccc(OC(F)(F)F)cc3)c21`, for which the IC50 in series [1] amounted to 2100 nM; in series [2], 1570 nM; in [3], 2690 nM; in series [4], 2380 nM.
For `COc1cc(Nc2cccc3c2S(=O)(=O)C=C3)cc(OC)c1OC`, in that order: 990 nM, 950 nM, 930 nM and 1150 nM.
With `O=S1(=O)C=Cc2cccc(Nc3ccc(Cl)cc3)c21`, the IC50 in series [1] is 1210 nM; in [2], 1040 nM; in series [3] it was 680 nM; in series [4] it was 260 nM. In addition, the “Ratio IC50” value with MDA-MB-231, in the series with A549, with MCF7 and in the series with HCT-116 was 1.4 - 7.2 in each case.
`O=S1(=O)C=Cc2ccc(Nc3cccc(C(F)(F)F)c3)cc21`: the IC50 in series [1] came to 1310 nM; in [2], 1440 nM; in [3], 2500 nM; in [4], 1370 nM.
For `O=S1(=O)C=Cc2cccc(Nc3ccc(F)c(F)c3)c21`, in that order: 1890 nM, 2500 nM, 950 nM and 680 nM.
For `O=S1(=O)C=Cc2cccc(Nc3cccc(F)c3)c21`, in that order: 1910 nM, 2550 nM, 1120 nM and 1220 nM.
